Most compounds without a hit are left out; they make up all but 3.7% or so of the library.
14-3-3 Bad inh = disrupts binding of bovine 14-3-3 zeta to phospho-Bad peptide. P63103. TR-FRET 14-3-3zeta/Dy647-pBad peptide displacement, 1 h. inhibition, % at 21.7 µM. hit rate 0.71% among 220,000. AID 781;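 active means inhibition above about 70%, limit read from the data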;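 further: 0% = full 14-3-3 plus peptide FRET controls and 100% = background without 14-3-3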
WT yeast gro inh = growth inhibition of WT yeast, mitochondrial fusion screen. mitochondrial fusion phenotypic screen, WT strain. inhibition, % at 10 µM. hit rate 2.1% among 190,000; in the data active means inhibition above about 58%; tested in S. cerevisiae
eIF4E-4G inh = eIF4E/eIF4G interaction inhibition in translation initiation | TR-FRET eIF4E-eIF4GI(517-606) binding, 2 h | inhibition, % at 21.7 µM | hit rate 0.37% among 220,000;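 further: 0% = full FRET control wells and 100% = background wells lacking eIF4GI fragment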
EBV gp42 inh = EBV gp42 inhibition; Q1HVG2; Fluorescence polarization binding assay, mP read-out; inhibition, % (tested at 21.74 µM); hit rate 0.42% among 220,000; in the data active means inhibition above about 50%
NCF1 inh = p47phox (human) inhibition; p47phox/p22phox peptide binding, fluorescence polarization, 2 h; P14598; inhibition, % at 24.7 µM; AID 1274; hit rate 0.53% among 220,000;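 further: 0% = p47phox with labelled peptide and 100% = labelled peptide alone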
Target sequence (P14598 whole entry, looked up): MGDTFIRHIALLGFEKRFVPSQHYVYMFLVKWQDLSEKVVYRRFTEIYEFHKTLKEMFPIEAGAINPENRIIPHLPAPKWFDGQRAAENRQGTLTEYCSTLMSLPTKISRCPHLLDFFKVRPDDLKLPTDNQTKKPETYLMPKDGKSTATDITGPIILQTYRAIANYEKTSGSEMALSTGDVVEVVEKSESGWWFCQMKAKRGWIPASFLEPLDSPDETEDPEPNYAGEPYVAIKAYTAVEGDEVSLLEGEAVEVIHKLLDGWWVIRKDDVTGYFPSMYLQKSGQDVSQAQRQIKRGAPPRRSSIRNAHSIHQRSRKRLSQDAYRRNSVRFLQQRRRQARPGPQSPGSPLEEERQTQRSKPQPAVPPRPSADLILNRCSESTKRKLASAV
RBBP9 inh = blocks human serine hydrolase RBBP9 | O75884 | recombinant RBBP9, FP-Rh probe fluorescence polarization | inhibition, % at 7.94 µM | hit rate 0.2% among 220,000;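 active means inhibition above the campaign mean of all tested compounds plus 3 SD, cut at about 14% in these data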;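 further: plate controls were DMSO wells with RBBP9 for no effect and wells lacking RBBP9 protein for full effect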
Target sequence (O75884 whole entry, looked up): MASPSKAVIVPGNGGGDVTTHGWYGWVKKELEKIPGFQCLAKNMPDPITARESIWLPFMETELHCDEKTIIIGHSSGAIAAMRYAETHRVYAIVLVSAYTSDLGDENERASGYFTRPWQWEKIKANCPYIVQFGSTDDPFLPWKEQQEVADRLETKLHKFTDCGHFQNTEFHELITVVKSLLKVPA
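Measured by: FP readout at 525/598 nm; material: recombinant human RBBP9; also added: Serine-hydrolase probe FP-Rh, 375 nM pre-mixing; medium: Tris buffer pH 8.0, NaCl, Pluronic; replication: one well per compound; doses: one concentration, 7.94 µM nominal, 0.794% DMSO; timing: preincubation 30 min plus labeling 45 min at 25 °C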
An asterisk follows results filed as active; . = not tested or not shown; [ ] = another dose, or the depositor's remark.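 How the source made its calls, unless noted: active means inhibition above about 30% (limit read from the data); inactive means the rest.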

SMILES | 14-3-3 Bad inh | WT yeast gro inh | eIF4E-4G inh | EBV gp42 inh | NCF1 inh | RBBP9 inh
CSc1cccc(NC(=O)/C=C/c2cccc(Cl)c2)c1 | 8 | 83* | -6 | -7 | -23 | -39
CCN(CC)C(=O)C1CCCN(Cc2ccccc2C(F)(F)F)C1 (stereo not drawn) | 71* | 9 | -2 | 0 | 2 | -3
Cc1cccc(Cl)c1NC(=S)NCCc1ccccn1 | -4 | . | -2 | -9 | -14 | -9
Cc1cc(CC(C)C)n(-c2nc3ccccc3c(=O)n2OCc2ccccc2)n1 | -9 | 65* | -3 | -11 | -11 | 4
Cc1nc(-c2cccc(NS(=O)(=O)c3cccc4ccccc34)c2)cs1 | 9 | 62* | 1 | 0 | -16 | -1
Nc1cc(=O)[nH]n1C1CCCCC1 | -2 | 3 | 0 | -21 | -15 | -1
CSC(=S)N/N=C(\C)c1ccc(Br)cc1 | -22 | 68* | 0 | -2 | 2 | -10
CN(Cc1ccccc1)C(=O)C1CCCN(Cc2ccc(Cl)cc2)C1 (stereo not drawn) | 76* | 9 | 7 | -17 | 1 | 0
O=C1C=C(c2ccc(Cl)cc2)OC2(CCCC2)O1 | 72* | 1 | 10 | 0 | 1 | -6
O=C(NCc1nnc(SCc2ccc(F)cc2)n1-c1ccccc1)C12CC3CC(CC(C3)C1)C2 | 11 | 14 | 6 | 3 | 0 | -4
CCCNC(=S)N1CCN(C(c2ccccc2)c2ccccc2)CC1 | 15 | 69* | 17 | -8 | -168 | -10
COc1ccc(N2CCN(C(=S)NC(=O)c3cccs3)CC2)c([N+](=O)[O-])c1 | -26 | 61* | -4 | 1 | -5 | -1
COCCCNC(=S)NNC(=O)c1ccc(S(=O)(=O)N2CCC(C)CC2)cc1 | -14 | -8 | -4 | -12 | -12 | -2
CCN(C(=O)c1ccc2c(Cl)c3c(nc2c1)CCC3)c1ccc(C)c(C)c1 | 6 | 94* | 1 | -3 | -5 | -15
C#CCOCCOCCOCCNc1nc(N2CCN(C(=O)[C@H](CCCCN)n3cc([C@@H](N)CC(C)C)nn3)CC2)nc(N2CCN(C(=O)[C@H](Cc3cc4ccccc4[nH]3)n3cc([C@@H](N)Cc4ccc(O)cc4)nn3)CC2)n1 | 30 | -15 | 3 | -16 | . | -3
Clc1ccc(-c2n[nH]c3c2CCC3)c(Cl)c1 | 3 | 68* | 5 | 5 | -16 | 8
CC(/C=C1\SC(=S)N(NC(=O)c2cccc(O)c2)C1=O)=C\c1ccccc1 | 1 | 86* | -7 | -11 | -25 | -2
O=C(N/N=C/C(Br)=C/c1ccccc1)NC1CCCCC1 | -10 | 90* | 0 | 3 | -18 | 2
O=C(/C=N/O)Nc1cccnc1 | 13 | -3 | 0 | -24 | 3 | 3
COc1ccc(O[C@H]2C=C[C@@H](c3ccccc3)O[C@@H]2CO/N=C(\C)CCN2CCCCc3nc(C)c(C)cc32)cc1 | -7 | 60* | 11 | -25 | -72 | -1
CN(C)S(=O)(=O)N1CCN(CC(O)COc2ccc3cc(Br)ccc3c2)CC1 (stereo not drawn) | -2 | 98* | 1 | -8 | -13 | -4
COc1ccccc1OCC(=O)OCC(=O)Nc1sccc1C(N)=O | -13 | -15 | 5 | -4 | 4 | -4
COCCCNC(=O)c1cc(C)nn1-c1ccccc1 | 6 | . | 2 | -20 | 2 | 4
COc1cc(/C=C2/C(C)=C(C#N)c3nc(N)c(C#N)c(C)c32)ccc1OCC(=O)O | -3 | -1 | 2 | 6 | -4 | 3
Cc1ccc(S(=O)(=O)Nc2cccc3ncccc23)s1 | -40 | 71* | -4 | -5 | 0 | 11
SMILES | 14-3-3 Bad inh | WT yeast gro inh | eIF4E-4G inh | EBV gp42 inh | NCF1 inh | RBBP9 inh
O=C(/C=C/c1ccc(F)cc1)Nc1ccc2[nH]c(=O)[nH]c2c1 | -4 | . | 1 | -9 | -13 | 3
OC(CNCCC(c1ccccc1)c1ccccc1)COc1ccccc1 (stereo not drawn) | 0 | 74* | 3 | 7 | 5 | -3
Cc1ccc(C2CCN(C(=O)Nc3ccccc3)C2)cc1 (stereo not drawn) | . | 12 | . | . | . | 0
Cc1oc(-c2ccc(Cl)cc2)nc1CN1CCC(C(=O)NCc2ccco2)CC1 | -16 | -9 | 64* | -5 | -8 | -3
COc1ccc(/C=C2\CCc3c2nc2ccccc2c3C(=O)O)cc1OC | 1 | . | -1 | 8 | -12 | -5
Cn1ccc(CC(=O)N2CCC(N3CCC(C(=O)N4CCCC4)CC3)CC2)c1 | -14 | . | -4 | -19 | -161 | 2
Cc1ccc(CNc2nc(-c3cccs3)nc3ccccc23)cc1 | -1 | 76* | 5 | -20 | -17 | -26
Cc1ccc(-c2c(C)sc3ncn(CC(=O)N4CCOCC4)c(=O)c23)cc1C | -1 | . | -5 | -5 | -22 | -4
COc1ccc(-c2nc3ccccn3c2CN2CCN(c3ccccc3F)CC2)cc1 | 7 | 82* | 5 | 11 | -7 | -3
CC(=O)N/N=C(\N)c1nonc1N | -2 | . | -2 | -21 | -2 | -1
O=C(COC(=O)CCCOc1ccc(Cl)cc1Cl)Nc1cccc(Cl)c1 | 6 | 70* | 3 | -5 | -8 | -44
COc1ccc(C(=O)C2CCCN(C3Cc4ccccc4C3)C2)c(OC)c1 (stereo not drawn) | -15 | 16 | 4 | -9 | 6 | 11
CCn1ccnc1CN1CCc2c([nH]c3ccccc23)C1C(C)(C)C (stereo not drawn) | -6 | 57 | 0 | 8 | -12 | -1
O=C(N/N=C/c1cccc(F)c1)c1cc(-c2ccco2)nc2ccccc12 | 24 | 60* | 20 | 66* | -40 | -6
CCOc1cc(/C=N/NC(N)=O)ccc1OCC(=O)Nc1ccc(C)c(C)c1 | 15 | -1 | -6 | 10 | -65 | -5
CC(=O)N(C)c1ccc(OCC(O)Cn2c(C)nc3ccccc32)cc1 (stereo not drawn) | 0 | 9 | -4 | -1 | 1 | 0
CCS(=O)(=O)c1ccc(O)c(NC(=O)Nc2ccccc2OC)c1 | -3 | . | -6 | -7 | -8 | 7
COCCNC(=S)NCCc1ccc(Cl)cc1Cl | -5 | 70* | 0 | -11 | -20 | -7
COc1ccc2c(c1)c1nc3ccccc3nc1n2CC(=O)OC(C)C | 11 | -8 | -22 | 91* | 5 | 2
COc1cc(-c2nc(-c3cccc(C)c3)no2)cc(OC)c1OC | -6 | 66* | 2 | -6 | -3 | -8
CCOC(=O)c1ccc(Cl)c(S(=O)(=O)N2CCCC2)c1 | -3 | 6 | 0 | -6 | -5 | -6
Cc1ccc(P(=O)(O)c2ccc(C)cc2)cc1 | . | . | . | -16 | 65* | -9
CCn1nc(C)c(Br)c1C(=O)Sc1ccccc1Cl | 1 | . | 1 | -15 | -14 | -4

Screening data from PubChem.
